1 compound from ChEMBL document CHEMBL1153564 (Antimicrob Agents Chemother, 2008) can be followed below.

Values after ≈ are worked out from the molar mass of the structure shown. Active and inactive are the calls of the source. The calls are words filed in the database; no cut-off is given here. Starred links: 1 amine or outer side, 2 acyl side, 3 side chain; linkers in the order of their positions; H or OH if unused. Positions of bridges follow the written chain, without caps; N, C: chain ends. Non-standard residues stand in square brackets, D forms with d. Residues, ends and D or L forms follow the SMILES beside them. *: point of attachment. pTerphenylCO(4''-OnC5H11) = CCCCCOc1ccc(-c2ccc(-c3ccc(C(=O)*)cc3)cc2)cc1; Orn(4R-OH,5R-OH) = O=C([C@H](C[C@@H](O)[C@@H](O)N[*:3])N[*:1])[*:2]; hTyr(3S-OH,4S-OH) = N[C@H](C(=O)O)[C@H](O)[C@@H](O)c1ccc(O)cc1; Pro(3S-OH,4S-Me) = C[C@H]1CN[C@H](C(=O)O)[C@H]1O; Hyp = O=C(O)[C@@H]1C[C@@H](O)CN1 Some results are limits rather than exact numbers.

Data set [1] concerns Nakaseomyces glabratus. The data set is described as follows: Antifungal activity against Candida glabrata 5376 infected in neutropenic ICR/Swiss mouse candidiasis model assessed as suppression of fungal regrowth at 1.25 mg/kg, ip administered 2 hrs postinfection as single dose by time-kill assay. In kind it is functional, organism-based. More on the design: dose 1.25 mg/kg. The gist of the method:
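Single ip dose of 1.25, 5 or 20 mg/kg given 2 h after iv infection of neutropenic mice. Groups of 3 treated and 3 control mice sampled at 1–24 h intervals over 96 h. Kidney homogenates plated on SDA, 24 h at 35°C. PAFE = time for treated burden to rise 1 log10 CFU/kidney after serum level fell below MIC, minus the same time in controls.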

The test system of data set [2] is Candida albicans. The data set is described as follows: Antifungal activity against Candida albicans 98-210 infected in neutropenic ICR/Swiss mouse candidiasis model assessed as dose required to maintain […] of 3.81 +/- 0.33 log10CFU per kidney administered intraperitoneally every 24 hrs up to 4 days measured per 24 hrs. In kind it is functional. The gist of the method:
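Neutropenic mice (cyclophosphamide sc on days −4, −1 and +2) were infected iv 2 h before therapy. Five total doses from 0.078 to 20 mg/kg/24 h were given ip q24h for 4 days, three mice per regimen. Kidney CFU were measured at the end of therapy. Static and 1-log-kill doses were derived from a Hill sigmoid dose-effect fit.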

The test system of data set [3] is Nakaseomyces glabratus. The data set is described as follows: Antifungal activity against Candida glabrata 33616 assessed as partial growth inhibition after 24 hrs by CLSI end point method. In kind it is functional. The note with it: Nakaseomyces glabratus, 33616, 24 h. The gist of the method:
(§1)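 Two end points were read against the drug-free control well: partial growth inhibition (the CLSI end point) and complete inhibition. Run in duplicate on four separate occasions; the value is the mean. Drug stock was made in DMSO and diluted in 0.9% NaCl.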

The nature of data set [4]: Protein binding in Candida albicans K-1 infected neutropenic ICR/Swiss mouse serum after 30 mins by arithmetic dilution method. In kind it is ADME, organism-based. The note with it: read-out: PB (converted).
In data set [5] the test system is Nakaseomyces glabratus. The data set is described as follows: Antifungal activity against Candida glabrata 37661 assessed as complete growth inhibition after 24 hrs by CLSI end point method. In kind it is functional. The note with it: Nakaseomyces glabratus, 37661, 24 h. The gist of the method: as §1
Data set [6] has as its system Nakaseomyces glabratus. The data set is described as follows: Antifungal activity against Candida glabrata 35315 infected in neutropenic ICR/Swiss mouse candidiasis model assessed as dose required to maintain […] burden of 1.83 +/- 0.54 log10CFU per kidney administered intraperitoneally every 24 hrs up to 4 days measured per 24 hrs. In kind it is functional.
In data set [7] the test system is Nakaseomyces glabratus. The data set is described as follows: Antifungal activity against Candida glabrata 5376 infected in neutropenic ICR/Swiss mouse candidiasis model assessed as dose required to maintain […] of 3.71 +/- 0.21 log10CFU per kidney administered intraperitoneally every 48 hrs up to 4 days measured per 96 hrs.
The test system of data set [8] is Nakaseomyces glabratus. The data set is described as follows: Antifungal activity against Candida glabrata 35315 infected in neutropenic ICR/Swiss mouse candidiasis model assessed as fungal count per kidney administered 2 hrs postinfection measured up to 48 hrs. In kind it is functional. The gist of the method:
(§2)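 Female ICR/Swiss mice (23–27 g) made neutropenic with cyclophosphamide s.c. (150 mg/kg day −4, 100 mg/kg day −1, 100 mg/kg day +2). Infected by tail vein with 0.1 ml inoculum (~6.1 log10 CFU/ml). Kidneys of untreated mice were homogenised and plated on SDA for 24 h at 35°C. Growth over 48 h is given as log10 CFU/kidney.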

The subject of data set [9] is Nakaseomyces glabratus. As to the kind of experiment: Antifungal activity against Candida glabrata 570 assessed as complete growth inhibition after 24 hrs by CLSI end point method. In kind it is functional. The note with it: Nakaseomyces glabratus, 570, 24 h. The gist of the method: as §1
The subject of data set [10] is Candida albicans. The data set is described as follows: Antifungal activity against Candida albicans K-1 infected in neutropenic ICR/Swiss mouse candidiasis model assessed as prolongation of fungal growth suppression at 20 mg/kg, ip administered 2 hrs postinfection as single dose by time-kill assay. The note with it: route intraperitoneal. In kind it is functional. The gist of the method:
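Single ip dose (20, 5 or 1.25 mg/kg) given 2 h after iv infection of neutropenic mice with K-1. Three treated and three control mice were sampled at intervals over 96 h for kidney CFU. PAFE is the time for treated burden to rise 1 log10 after serum levels fall below MIC, minus the same time in controls. Free drug was taken as 1%.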

Data set [11] relates to Nakaseomyces glabratus. As to the kind of experiment: Antifungal activity against Candida glabrata 5376 infected in neutropenic ICR/Swiss mouse candidiasis model assessed as dose required for 1-log10 reduction in […] per kidney administered intraperitoneally every 16 hrs up to 4 days measured per 96 hrs. In kind it is functional. The gist of the method: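 Neutropenic ICR/Swiss mice infected i.v. with the strain; therapy began 2 h later. Total doses of 1.25–320 mg/kg/96 h were given i.p. as 1, 2, 4 or 6 doses (q96h, q48h, q24h, q16h), three mice per regimen. Kidney CFU were counted after 4 days. Effect is the change from untreated controls at the end of therapy.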

The test system of data set [12] is Nakaseomyces glabratus. The data set is described as follows: Antifungal activity against Candida glabrata 570 infected in neutropenic ICR/Swiss mouse candidiasis model assessed as fungal count per kidney administered 2 hrs postinfection measured up to 48 hrs. In kind it is functional. The gist of the method: as §2
Data set [13] concerns Candida albicans. As to the kind of experiment: Antifungal activity against Candida albicans K-1 infected in neutropenic ICR/Swiss mouse candidiasis model assessed as dose required for 1-log10 reduction in […] per kidney administered intraperitoneally every 24 hrs up to 4 days measured per 96 hrs. In kind it is functional. The gist of the method:
(§3)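 Neutropenic mice were infected iv with C. albicans K-1 2 h before therapy. Total doses of 1.25, 5, 20, 80 and 320 mg/kg/96 h were split into 1, 2, 4 or 6 ip doses (q96h, q48h, q24h, q16h), three mice per regimen. Effect is the log10 CFU/kidney relative to untreated controls at 96 h. Static and 1-log doses were taken from a Hill model fit.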

In data set [14] the test system is Nakaseomyces glabratus. The data set is described as follows: Antifungal activity against Candida glabrata 5376 infected in neutropenic ICR/Swiss mouse candidiasis model assessed as dose required to maintain […] of 3.71 +/- 0.21 log10CFU per kidney administered intraperitoneally every 24 hrs up to 4 days measured per 96 hrs.
In data set [15] the test system is Candida albicans. The data set is described as follows: Antifungal activity against Candida albicans K-1 infected in neutropenic ICR/Swiss mouse candidiasis model assessed as dose required to maintain […] of 3.90 +/- 0.15 log10CFU per kidney administered intraperitoneally every 24 hrs up to 4 days measured per 96 hrs. In kind it is functional. The gist of the method:
as §3

Data set [16] concerns Nakaseomyces glabratus. The data set is described as follows: Antifungal activity against Candida glabrata 513 infected in neutropenic ICR/Swiss mouse candidiasis model assessed as dose required to maintain […] burden of 1.83 +/- 0.54 log10CFU per kidney administered intraperitoneally every 24 hrs up to 4 days measured per 24 hrs. In kind it is functional.
For data set [17], the system named is Nakaseomyces glabratus. The data set is described as follows: Antifungal activity against Candida glabrata 5592 assessed as complete growth inhibition after 24 hrs by CLSI end point method. In kind it is functional. The note with it: Nakaseomyces glabratus, 5592, 24 h. The gist of the method: as §1
The test system of data set [18] is Nakaseomyces glabratus. The data set is described as follows: Antifungal activity against Candida glabrata 32930 assessed as partial growth inhibition after 24 hrs by CLSI end point method. In kind it is functional. The note with it: Nakaseomyces glabratus, 32930, 24 h. The gist of the method: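 CLSI M27-A2 broth dilution. Two end points read against the drug-free control well: partial inhibition (CLSI end point) and complete inhibition. Run in duplicate on four separate occasions; value is the mean. Drug stock in DMSO, diluted in 0.9% NaCl.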

For data set [19], the system named is Nakaseomyces glabratus. The data set is described as follows: Antifungal activity against Candida glabrata 5376 infected in neutropenic ICR/Swiss mouse candidiasis model assessed as reduction of […] in kidney at 1.25 mg/kg, ip administered 2 hrs postinfection as single dose measured within 1 to 4 hrs post dosing by time-kill assay. In kind it is functional, organism-based. More on the design: dose 1.25 mg/kg. The gist of the method: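 Neutropenic mice given a single ip dose (1.25, 5 or 20 mg/kg) 2 h after tail-vein infection. Kidneys from 3 mice per time point collected nine times over 96 h. Homogenates serially diluted 1:10 and plated on SDA, 24 h at 35°C. Detection limit 100 CFU/ml.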

On to `CCCCCOc1ccc(-c2ccc(-c3ccc(C(=O)N[C@H]4C[C@@H](O)[C@@H](O)NC(=O)[C@@H]5[C@@H](O)[C@@H](C)CN5C(=O)[C@H]([C@@H](C)O)NC(=O)[C@H]([C@H](O)[C@@H](O)c5ccc(O)cc5)NC(=O)[C@@H]5C[C@@H](O)CN5C(=O)[C@H]([C@@H](C)O)NC4=O)cc3)cc2)cc1` [ANIDULAFUNGIN] ({pTerphenylCO(4''-OnC5H11)}-[Orn(4R-OH,5R-OH)]T[Hyp][hTyr(3S-OH,4S-OH)]T[Pro(3S-OH,4S-Me)]; lactam 1-C), for which the outcome in the data set with Nakaseomyces glabratus [1] and with Nakaseomyces glabratus [19] was Active. The Activity was 3.37 mg/kg in the data set with Candida albicans [2]; 6.4 mg/kg with Nakaseomyces glabratus [6]; 15.3 mg/kg in the data set with Nakaseomyces glabratus [7]; more than 96 h with Candida albicans [10]; 56.7 mg/kg in the data set on Nakaseomyces glabratus [11]; 8.1 mg/kg in the data set with Candida albicans [13]. Further, the Activity with Nakaseomyces glabratus [14] turned out to be 17.6 mg/kg; with Candida albicans [15] it was 5 mg/kg; in the data set with Nakaseomyces glabratus [16], 2.45 mg/kg. Besides, the MIC (in general, the least concentration at which growth counts as inhibited) in the data set with Nakaseomyces glabratus [3] turned out to be 1 µg/mL (≈ 0.877 µM); in the data set with Nakaseomyces glabratus [5], 2 µg/mL (≈ 1.75 µM); with Nakaseomyces glabratus [9], 0.12 µg/mL (≈ 0.105 µM); in the data set with Nakaseomyces glabratus [17], 0.12 µg/mL (≈ 0.105 µM); in the data set on Nakaseomyces glabratus [18] it was 0.06 µg/mL (≈ 0.0526 µM). Besides, in [4], the fraction unbound at 0.5 h was 0.2. Moreover, the log10cfu with Nakaseomyces glabratus [8] was 0.97; in the data set on Nakaseomyces glabratus [12], 2.45.
